# Results taken from ChEMBL document CHEMBL5376013, “Design, synthesis and biological evaluation of novel morpholinopyrimidine-5-carbonitrile derivatives as dual PI3K/mTOR inhibitors” (RSC Med Chem, 2024).
# Legend:
# Type in all cases: functional
# Conditions in all cases: read-out: GI
# [1] = tested on: RPMI-8226; assay: Antitumor activity against human RPMI-8226 cells assessed as growth inhibition at 10 uM relative to control
# How it was run: (§1)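 After drug addition, plates were incubated 48 h at 37 °C under 5% CO2. Adherent cells were fixed with cold TCA (10% final, 60 min, 4 °C) and suspension cells with 16% final TCA. Staining used 0.4% SRB in 1% acetic acid, solubilized in 10 mM trizma, read at A515. Percent growth was calculated from time-zero, control and treated absorbances.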
# [2] = tested on: SK-MEL-2; assay: Antitumor activity against human SK-MEL-2 cells assessed as growth inhibition at 10 uM relative to control; how it was run: as §1
# [3] = tested on: DU-145; assay: Antitumor activity against human DU-145 cells assessed as growth inhibition at 10 uM relative to control; how it was run: as §1
# [4] = tested on: MOLT-4; assay: Antitumor activity against human MOLT-4 cells assessed as growth inhibition at 10 uM relative to control; how it was run: as §1
# [5] = tested on: HCT-116; assay: Antitumor activity against human HCT-116 cells assessed as growth inhibition at 10 uM relative to control; how it was run: as §1
# [6] = tested on: OVCAR-3; assay: Antitumor activity against human OVCAR-3 cells assessed as growth inhibition at 10 uM relative to control; how it was run: as §1
# [7] = tested on: SN12C; assay: Antitumor activity against human SN12C cells assessed as growth inhibition at 10 uM relative to control
# How it was run: (§2)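 Drug exposure 48 h at 37 °C, 5% CO2. Adherent cells fixed with cold TCA (10% final), suspension cells with TCA (16% final). Stained with 0.4% SRB in 1% acetic acid, dissolved in 10 mM Tris, A515. Growth relative to time-zero and untreated control.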
# [8] = tested on: SNB-19; assay: Antitumor activity against human SNB-19 cells assessed as growth inhibition at 10 uM relative to control; how it was run: as §2
# [9] = tested on: HCT-15; assay: Antitumor activity against human HCT-15 cells assessed as growth inhibition at 10 uM relative to control; how it was run: as §1
# [10] = tested on: UACC-257; assay: Antitumor activity against human UACC-257 cells assessed as growth inhibition at 10 uM relative to control; how it was run: as §2
# [11] = tested on: CAKI-1; assay: Antitumor activity against human CAKI-1 cells assessed as growth inhibition at 10 uM relative to control; how it was run: as §1
# [12] = tested on: UACC-62; assay: Antitumor activity against human UACC-62 cells assessed as growth inhibition at 10 uM relative to control; how it was run: as §2
# [13] = tested on: MDA-MB-231; assay: Antitumor activity against human MDA-MB-231 cells assessed as growth inhibition at 10 uM relative to control; how it was run: as §1
# [14] = tested on: U-251; assay: Antitumor activity against human U-251 cells assessed as growth inhibition at 10 uM relative to control; how it was run: as §2
# [15] = tested on: K562; assay: Antitumor activity against human K562 cells assessed as growth inhibition at 10 uM relative to control; how it was run: as §1
# [16] = tested on: 786-0; assay: Antitumor activity against human 786-0 cells assessed as growth inhibition at 10 uM relative to control; how it was run: as §1
# [17] = tested on: COLO 205; assay: Antitumor activity against human COLO 205 cells assessed as growth inhibition at 10 uM relative to control; how it was run: as §1
# [18] = tested on: HOP-62; assay: Antitumor activity against human HOP-62 cells assessed as growth inhibition at 10 uM relative to control; how it was run: as §1
# [19] = tested on: A549; assay: Antitumor activity against human A549 cells assessed as growth inhibition at 10 uM relative to control; how it was run: as §1
# [20] = tested on: NCI/ADR-RES; assay: Antitumor activity against human NCI-ADR-RES cells assessed as growth inhibition at 10 uM relative to control; how it was run: as §1
# [21] = tested on: SK-MEL-5; assay: Antitumor activity against human SK-MEL-5 cells assessed as growth inhibition at 10 uM relative to control; how it was run: as §2
# [22] = tested on: UO-31; assay: Antitumor activity against human UO-31 cells assessed as growth inhibition at 10 uM relative to control; how it was run: as §2
# [23] = tested on: SF-539; assay: Antitumor activity against human SF-539 cells assessed as growth inhibition at 10 uM relative to control; how it was run: as §1
# [24] = tested on: Malme-3M; assay: Antitumor activity against human Malme-3M cells assessed as growth inhibition at 10 uM relative to control; how it was run: as §1
# [25] = tested on: PC-3; assay: Antitumor activity against human PC-3 cells assessed as growth inhibition at 10 uM relative to control; how it was run: as §1
# [26] = tested on: MCF7; assay: Antitumor activity against human MCF7 cells assessed as growth inhibition at 10 uM relative to control; how it was run: as §1
# [27] = tested on: NCI-H23; assay: Antitumor activity against human NCI-H23 cells assessed as growth inhibition at 10 uM relative to control; how it was run: as §1
# [28] = tested on: SK-OV-3; assay: Antitumor activity against human SK-OV-3 cells assessed as growth inhibition at 10 uM relative to control; how it was run: as §2
# [29] = tested on: ACHN; assay: Antitumor activity against human ACHN cells assessed as growth inhibition at 10 uM relative to control; how it was run: as §1
# [30] = tested on: SR; assay: Antitumor activity against human SR cells assessed as growth inhibition at 10 uM relative to control; how it was run: as §2
# [31] = tested on: CCRF-CEM; assay: Antitumor activity against human CCRF-CEM cells assessed as growth inhibition at 10 uM relative to control; how it was run: as §1
# [32] = tested on: SK-MEL-28; assay: Antitumor activity against human SK-MEL-28 cells assessed as growth inhibition at 10 uM relative to control; how it was run: as §2
# [33] = tested on: RXF 393; assay: Antitumor activity against human RXF 393 cells assessed as growth inhibition at 10 uM relative to control; how it was run: as §1
# [34] = tested on: NCI-H226; assay: Antitumor activity against human NCI-H226 cells assessed as growth inhibition at 10 uM relative to control; how it was run: as §1
# [35] = tested on: BT-549; assay: Antitumor activity against human BT-549 cells assessed as growth inhibition at 10 uM relative to control; how it was run: as §1
# [36] = tested on: MDA-MB-468; assay: Antitumor activity against human MDA-MB-468 cells assessed as growth inhibition at 10 uM relative to control; how it was run: as §1
# [37] = tested on: HT-29; assay: Antitumor activity against human HT-29 cells assessed as growth inhibition at 10 uM relative to control; how it was run: as §1
# [38] = tested on: KM12; assay: Antitumor activity against human KM12 cells assessed as growth inhibition at 10 uM relative to control; how it was run: as §1
# [39] = tested on: SNB-75; assay: Antitumor activity against human SNB-75 cells assessed as growth inhibition at 10 uM relative to control; how it was run: as §2
# [40] = tested on: NCI-H522; assay: Antitumor activity against human NCI-H522 cells assessed as growth inhibition at 10 uM relative to control; how it was run: as §1
# [41] = tested on: SF-268; assay: Antitumor activity against human SF-268 cells assessed as growth inhibition at 10 uM relative to control; how it was run: as §1
# [42] = tested on: LOX IMVI; assay: Antitumor activity against human LOX IMVI cells assessed as growth inhibition at 10 uM relative to control; how it was run: as §1
# [43] = tested on: OVCAR-4; assay: Antitumor activity against human OVCAR-4 cells assessed as growth inhibition at 10 uM relative to control; how it was run: as §1
# [44] = tested on: T47D; assay: Antitumor activity against human T47D cells assessed as growth inhibition at 10 uM relative to control; how it was run: as §2
# [45] = tested on: SW-620; assay: Antitumor activity against human SW-620 cells assessed as growth inhibition at 10 uM relative to control; how it was run: as §2
# [46] = tested on: HOP-92; assay: Antitumor activity against human HOP-92 cells assessed as growth inhibition at 10 uM relative to control; how it was run: as §1
structure (smiles),measurement,setting,value
CC1=NN(c2nc(-c3ccc(Cl)cc3)c(C#N)c(N3CCOCC3)n2)C(=O)C1,inhibition of growth at 10 µM,[1],42.9%
same,inhibition of growth at 10 µM,[2],12.9%
same,inhibition of growth at 10 µM,[3],< 1%
same,inhibition of growth at 10 µM,[4],< 1%
same,inhibition of growth at 10 µM,[5],< 1%
same,inhibition of growth at 10 µM,[6],49.8%
same,inhibition of growth at 10 µM,[7],112%
same,inhibition of growth at 10 µM,[8],< 1%
same,inhibition of growth at 10 µM,[9],10.3%
same,inhibition of growth at 10 µM,[10],< 1%
same,inhibition of growth at 10 µM,[11],29.9%
same,inhibition of growth at 10 µM,[12],21%
same,inhibition of growth at 10 µM,[13],< 1%
same,inhibition of growth at 10 µM,[14],< 1%
same,inhibition of growth at 10 µM,[15],< 1%
same,inhibition of growth at 10 µM,[16],13.4%
same,inhibition of growth at 10 µM,[17],< 1%
same,inhibition of growth at 10 µM,[18],12.6%
same,inhibition of growth at 10 µM,[19],< 1%
same,inhibition of growth at 10 µM,[20],< 1%
same,inhibition of growth at 10 µM,[21],< 1%
same,inhibition of growth at 10 µM,[22],28.1%
same,inhibition of growth at 10 µM,[23],< 1%
same,inhibition of growth at 10 µM,[24],< 1%
same,inhibition of growth at 10 µM,[25],< 1%
same,inhibition of growth at 10 µM,[26],1%
same,inhibition of growth at 10 µM,[27],19.3%
same,inhibition of growth at 10 µM,[28],13.4%
same,inhibition of growth at 10 µM,[29],26.4%
same,inhibition of growth at 10 µM,[30],< 1%
same,inhibition of growth at 10 µM,[31],14.1%
same,inhibition of growth at 10 µM,[32],12.9%
same,inhibition of growth at 10 µM,[33],56.6%
same,inhibition of growth at 10 µM,[34],10.2%
same,inhibition of growth at 10 µM,[35],33.9%
same,inhibition of growth at 10 µM,[36],< 1%
same,inhibition of growth at 10 µM,[37],< 1%
same,inhibition of growth at 10 µM,[38],< 1%
same,inhibition of growth at 10 µM,[39],43.5%
same,inhibition of growth at 10 µM,[40],21.1%
same,inhibition of growth at 10 µM,[41],< 1%
same,inhibition of growth at 10 µM,[42],24.5%
same,inhibition of growth at 10 µM,[43],48.5%
same,inhibition of growth at 10 µM,[44],< 1%
same,inhibition of growth at 10 µM,[45],14.8%
same,inhibition of growth at 10 µM,[46],93.7%
